Key:
Klebsiella pneumoniae [1] = assay: Synergistic antibacterial activity against Klebsiella pneumoniae 972/1910 producing KPC-3 assessed as meropenem MIC at 8 ug/ml by broth microdilution method; type: functional; conditions: dose 8 µg/ml
Acinetobacter baumannii [2] = assay: Synergistic antibacterial activity against Acinetobacter baumannii PR408 producing OXA-24/40 assessed as meropenem MIC at 8 ug/ml by broth microdilution method; type: functional; conditions: dose 8 µg/ml
Bacteria = assay: Inhibition of bacteria PDC-3 assessed as second order rate constant K2/K using nitrocefin as substrate
Escherichia coli [3] = assay: Synergistic antibacterial activity against Escherichia coli DH10B transfected with pBC SK (-) OXA-48 assessed as meropenem MIC at 8 ug/ml by broth microdilution method; type: functional; conditions: dose 8 µg/ml
How it was run: (§1)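 Broth microdilution per CLSI guidelines, using custom frozen panels. […] Each partner drug was also tested alone. MICs were run in triplicate and the modal value is reported.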

Escherichia coli [4] = assay: Synergistic antibacterial activity against Escherichia coli DH10B assessed as meropenem MIC at 8 ug/ml by broth microdilution method; type: functional; conditions: dose 8 µg/ml
Klebsiella pneumoniae [5] = assay: Synergistic antibacterial activity against Klebsiella pneumoniae 1084/1957 producing KPC-3 assessed as cefepime MIC at 8 ug/ml by broth microdilution method; type: functional; conditions: dose 8 µg/ml; how it was run: as §1
Acinetobacter baumannii [6] = assay: Synergistic antibacterial activity against Acinetobacter baumannii PR474 producing OXA-23/24/40 assessed as cefepime MIC at 4 ug/ml by broth microdilution method; type: functional; conditions: dose 4 µg/ml
Klebsiella pneumoniae [7] = assay: Synergistic antibacterial activity against Klebsiella pneumoniae NY BS producing OXA-232 assessed as cefepime MIC at 8 ug/ml by broth microdilution method; type: functional; conditions: dose 8 µg/ml
Escherichia coli [8] = assay: Synergistic antibacterial activity against Escherichia coli DH10B transfected with pBC SK (-) KPC-3 assessed as meropenem MIC at 4 ug/ml by broth microdilution method; type: functional; conditions: dose 4 µg/ml
Klebsiella pneumoniae [9] = assay: Synergistic antibacterial activity against Klebsiella pneumoniae 935/1884 producing KPC-3 assessed as meropenem MIC at 4 ug/ml by broth microdilution method; type: functional; conditions: dose 4 µg/ml
Pseudomonas aeruginosa [10] = assay: Synergistic antibacterial activity against Pseudomonas aeruginosa CL232 assessed as cefepime MIC at 4 ug/ml by broth microdilution method; type: functional; conditions: dose 4 µg/ml
Acinetobacter baumannii [11] = assay: Synergistic antibacterial activity against Acinetobacter baumannii PR420 producing OXA-23/24/40 assessed as cefepime MIC at 8 ug/ml by broth microdilution method; type: functional; conditions: dose 8 µg/ml
Acinetobacter baumannii [12] = assay: Synergistic antibacterial activity against Acinetobacter baumannii PR359 producing OXA-23 assessed as cefepime MIC at 4 ug/ml by broth microdilution method; type: functional; conditions: dose 4 µg/ml
Klebsiella pneumoniae [13] = assay: Synergistic antibacterial activity against Klebsiella pneumoniae 1354/2241 producing KPC-3 assessed as cefepime MIC at 4 ug/ml by broth microdilution method; type: functional; conditions: dose 4 µg/ml; how it was run: as §1
Escherichia coli [14] = assay: Synergistic antibacterial activity against Escherichia coli DH10B transfected with pBC SK (-) PDC-3 assessed as cefepime MIC at 8 ug/ml by broth microdilution method; type: functional; conditions: dose 8 µg/ml; how it was run: as §1
Acinetobacter baumannii [15] = assay: Synergistic antibacterial activity against Acinetobacter baumannii PR476 producing OXA-24/40 assessed as cefepime MIC at 8 ug/ml by broth microdilution method; type: functional; conditions: dose 8 µg/ml
Acinetobacter baumannii [16] = assay: Synergistic antibacterial activity against Acinetobacter baumannii PR319 producing OXA-23/24/40 assessed as meropenem MIC at 4 ug/ml by broth microdilution method; type: functional; conditions: dose 4 µg/ml
Acinetobacter baumannii [17] = assay: Synergistic antibacterial activity against Acinetobacter baumannii PR440 producing OXA-23/24/40 assessed as cefepime MIC at 4 ug/ml by broth microdilution method; type: functional; conditions: dose 4 µg/ml
Pseudomonas aeruginosa [18] = assay: Synergistic antibacterial activity against Pseudomonas aeruginosa 839 assessed as cefepime MIC at 4 ug/ml by broth microdilution method; type: functional; conditions: dose 4 µg/ml
Klebsiella pneumoniae [19] = assay: Synergistic antibacterial activity against Klebsiella pneumoniae 1108/1989 producing KPC-3 assessed as cefepime MIC at 8 ug/ml by broth microdilution method; type: functional; conditions: dose 8 µg/ml; how it was run: as §1
Acinetobacter baumannii [20] = assay: Synergistic antibacterial activity against Acinetobacter baumannii PR381 producing OXA-24/40 assessed as cefepime MIC at 8 ug/ml by broth microdilution method; type: functional; conditions: dose 8 µg/ml
Klebsiella pneumoniae [21] = assay: Synergistic antibacterial activity against Klebsiella pneumoniae 11978 producing OXA-48 assessed as meropenem MIC at 8 ug/ml by broth microdilution method; type: functional; conditions: dose 8 µg/ml; how it was run: as §1
Klebsiella pneumoniae [22] = assay: Synergistic antibacterial activity against Klebsiella pneumoniae 977/1916 producing KPC-3 assessed as meropenem MIC at 4 ug/ml by broth microdilution method; type: functional; conditions: dose 4 µg/ml
Klebsiella pneumoniae [23] = assay: Synergistic antibacterial activity against Klebsiella pneumoniae 1084/1957 producing KPC-3 assessed as meropenem MIC at 8 ug/ml by broth microdilution method; type: functional; conditions: dose 8 µg/ml; how it was run: as §1
Escherichia coli [24] = assay: Synergistic antibacterial activity against Escherichia coli DH10B transfected with pBR322-catI-KPC-2 assessed as meropenem MIC at 8 ug/ml by broth microdilution method; type: functional; conditions: dose 8 µg/ml; how it was run: as §1
Acinetobacter baumannii [25] = assay: Synergistic antibacterial activity against Acinetobacter baumannii PR448 producing OXA-23 assessed as meropenem MIC at 8 ug/ml by broth microdilution method; type: functional; conditions: dose 8 µg/ml
Acinetobacter baumannii [26] = assay: Synergistic antibacterial activity against Acinetobacter baumannii PR476 producing OXA-24/40 assessed as meropenem MIC at 8 ug/ml by broth microdilution method; type: functional; conditions: dose 8 µg/ml
Escherichia coli [27] = assay: Synergistic antibacterial activity against Escherichia coli DH10B transfected with pBC SK (-) KPC-2 assessed as cefepime MIC at 4 ug/ml by broth microdilution method; type: functional; conditions: dose 4 µg/ml
Acinetobacter baumannii [28] = assay: Synergistic antibacterial activity against Acinetobacter baumannii PR323 producing OXA-24/40 assessed as cefepime MIC at 8 ug/ml by broth microdilution method; type: functional; conditions: dose 8 µg/ml
Acinetobacter baumannii [29] = assay: Synergistic antibacterial activity against Acinetobacter baumannii PR381 producing OXA-24/40 assessed as meropenem MIC at 8 ug/ml by broth microdilution method; type: functional; conditions: dose 8 µg/ml
Escherichia coli [30] = assay: Synergistic antibacterial activity against Escherichia coli DH10B transfected with pBR322-catI-KPC-2 assessed as meropenem MIC at 4 ug/ml by broth microdilution method; type: functional; conditions: dose 4 µg/ml; how it was run: as §1
Klebsiella pneumoniae [31] = assay: Synergistic antibacterial activity against Klebsiella pneumoniae CAV 1543 producing OXA-48 assessed as cefepime MIC at 8 ug/ml by broth microdilution method; type: functional; conditions: dose 8 µg/ml
Acinetobacter baumannii [32] = assay: Synergistic antibacterial activity against Acinetobacter baumannii PR319 producing OXA-23/24/40 assessed as meropenem MIC at 8 ug/ml by broth microdilution method; type: functional; conditions: dose 8 µg/ml
Acinetobacter baumannii [33] = assay: Synergistic antibacterial activity against ADC deleted Acinetobacter baumannii transfected with pWH1266 producing OXA-24/40 assessed as cefepime MIC at 4 ug/ml by broth microdilution method; type: functional; conditions: dose 4 µg/ml
Klebsiella pneumoniae [34] = assay: Synergistic antibacterial activity against Klebsiella pneumoniae NY BS producing OXA-232 assessed as meropenem MIC at 4 ug/ml by broth microdilution method; type: functional; conditions: dose 4 µg/ml

SMILES | MIC (Klebsiella pneumoniae [1]) [µg/mL] | MIC (Acinetobacter baumannii [2]) [µg/mL] | K (Bacteria) | MIC (Escherichia coli [3]) [µg/mL] | MIC (Escherichia coli [4]) [µg/mL] | MIC (Klebsiella pneumoniae [5]) [µg/mL] | MIC (Acinetobacter baumannii [6]) [µg/mL] | MIC (Klebsiella pneumoniae [7]) [µg/mL] | MIC (Escherichia coli [8]) [µg/mL] | MIC (Klebsiella pneumoniae [9]) [µg/mL] | MIC (Pseudomonas aeruginosa [10]) [µg/mL] | MIC (Acinetobacter baumannii [11]) [µg/mL] | MIC (Acinetobacter baumannii [12]) [µg/mL] | MIC (Klebsiella pneumoniae [13]) [µg/mL] | MIC (Escherichia coli [14]) [µg/mL] | MIC (Acinetobacter baumannii [15]) [µg/mL] | MIC (Acinetobacter baumannii [16]) [µg/mL] | MIC (Acinetobacter baumannii [17]) [µg/mL] | MIC (Pseudomonas aeruginosa [18]) [µg/mL] | MIC (Klebsiella pneumoniae [19]) [µg/mL] | other results
O=C(NNC(=O)[C@@H]1CC[C@@H]2CN1C(=O)N2OS(=O)(=O)O)[C@@H]1CCCNC1 [ZIDEBACTAM] | ≤ 0.12 | > 16 | 4.8 10^5/M/s | ≤ 0.12 | ≤ 0.12 | ≤ 0.12 | 8 | ≤ 0.12 | ≤ 0.12 | ≤ 0.12 | 16 | > 16 | 8 | ≤ 0.12 | ≤ 0.12 | 2 | > 16 | 16 | 2 | ≤ 0.12 | MIC (Acinetobacter baumannii [20]): 16 µg/mL; MIC (Klebsiella pneumoniae [21]): ≤ 0.12 µg/mL; MIC (Klebsiella pneumoniae [22]): ≤ 0.12 µg/mL; MIC (Klebsiella pneumoniae [23]): ≤ 0.12 µg/mL; MIC (Escherichia coli [24]): ≤ 0.12 µg/mL; MIC (Acinetobacter baumannii [25]): > 16 µg/mL; MIC (Acinetobacter baumannii [26]): 0.25 µg/mL; MIC (Escherichia coli [27]): ≤ 0.12 µg/mL; MIC (Acinetobacter baumannii [28]): 4 µg/mL; MIC (Acinetobacter baumannii [29]): > 16 µg/mL; MIC (Escherichia coli [30]): ≤ 0.12 µg/mL; MIC (Klebsiella pneumoniae [31]): ≤ 0.12 µg/mL; MIC (Acinetobacter baumannii [32]): > 16 µg/mL; MIC (Acinetobacter baumannii [33]): 16 µg/mL; MIC (Klebsiella pneumoniae [34]): ≤ 0.12 µg/mL
O=C(NNC(=O)[C@@H]1CC[C@@H]2CN1C(=O)N2OS(=O)(=O)O)[C@@H]1CCNC1 | ≤ 0.12 | > 16 | 6.3 10^5/M/s | ≤ 0.12 | ≤ 0.12 | ≤ 0.12 | 8 | ≤ 0.12 | ≤ 0.12 | ≤ 0.12 | 8 | > 16 | 8 | ≤ 0.12 | ≤ 0.12 | 2 | > 16 | > 16 | ≤ 0.12 | ≤ 0.12 | MIC (Acinetobacter baumannii [20]): 16 µg/mL; MIC (Klebsiella pneumoniae [21]): ≤ 0.12 µg/mL; MIC (Klebsiella pneumoniae [22]): ≤ 0.12 µg/mL; MIC (Klebsiella pneumoniae [23]): ≤ 0.12 µg/mL; MIC (Escherichia coli [24]): ≤ 0.12 µg/mL; MIC (Acinetobacter baumannii [25]): > 16 µg/mL; MIC (Acinetobacter baumannii [26]): 0.25 µg/mL; MIC (Escherichia coli [27]): ≤ 0.12 µg/mL; MIC (Acinetobacter baumannii [28]): 8 µg/mL; MIC (Acinetobacter baumannii [29]): > 16 µg/mL; MIC (Escherichia coli [30]): ≤ 0.12 µg/mL; MIC (Klebsiella pneumoniae [31]): ≤ 0.12 µg/mL; MIC (Acinetobacter baumannii [32]): > 16 µg/mL; MIC (Acinetobacter baumannii [33]): 16 µg/mL; MIC (Klebsiella pneumoniae [34]): ≤ 0.12 µg/mL
